Consider 34 compounds from ChEMBL document CHEMBL1177709, “Molecular switch controlling the binding of anionic bile acid conjugates to human apical sodium-dependent bile acid transporter” (J Med Chem, 2010).

This test addresses T1, Ileal sodium/bile acid cotransporter (Homo sapiens, UniProt Q12908).
T1 sequence (Q12908 whole entry): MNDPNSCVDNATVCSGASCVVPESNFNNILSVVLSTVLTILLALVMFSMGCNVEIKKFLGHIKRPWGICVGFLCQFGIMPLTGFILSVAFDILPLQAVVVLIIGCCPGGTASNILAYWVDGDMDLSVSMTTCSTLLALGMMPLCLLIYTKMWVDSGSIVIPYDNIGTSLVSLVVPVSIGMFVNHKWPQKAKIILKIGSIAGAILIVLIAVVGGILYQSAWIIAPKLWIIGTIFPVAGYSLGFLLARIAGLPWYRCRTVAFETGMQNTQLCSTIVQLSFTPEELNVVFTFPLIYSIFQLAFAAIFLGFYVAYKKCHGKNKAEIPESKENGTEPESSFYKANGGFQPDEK
Briefly: Inhibition of human ASBT expressed in MDCK cells assessed as inhibition of [3H]taurocholic acid uptake after 10 mins by liquid scintillation counting. The class given is cell-based. The method in brief:
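Stably transfected hASBT-MDCK cells grown in DMEM with 10% FBS, penicillin/streptomycin and 1 mg/mL geneticin, seeded at 1.5 million/well, induced with 10mM sodium butyrate for 12-17 h before study on day 4. Cells washed with chilled sodium-free buffer, lysed in NaOH, neutralized, counted.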

As to `C[C@H](CCC(=O)N[C@@H](CCC(=O)Nc1cccc(C(=O)O)c1)C(=O)O)[C@H]1CC[C@H]2[C@@H]3[C@H](O)C[C@H]4C[C@H](O)CC[C@]4(C)[C@H]3CC[C@]12C`, the Ki – broadly, the dissociation constant of the complex between target and ligand, obtained from inhibition or displacement – was found to be 35.9 µM.

Regarding `C[C@H](CCC(=O)N[C@@H](CCC(=O)Nc1ccc(Cl)cc1)C(=O)O)[C@H]1CC[C@H]2[C@@H]3[C@H](O)C[C@H]4C[C@H](O)CC[C@]4(C)[C@H]3CC[C@]12C`, the Ki is 1.91 µM.

Regarding `COC(=O)c1ccc(NC(=O)CC[C@H](NC(=O)CC[C@@H](C)[C@H]2CC[C@H]3[C@@H]4[C@H](O)C[C@H]5C[C@H](O)CC[C@]5(C)[C@H]4CC[C@]23C)C(=O)O)cc1`, the Ki came out at 4.03 µM.

`Cc1cccc(NC(=O)CC[C@H](NC(=O)CC[C@@H](C)[C@H]2CC[C@H]3[C@@H]4[C@H](O)C[C@H]5C[C@H](O)CC[C@]5(C)[C@H]4CC[C@]23C)C(=O)O)c1C`: the Ki was determined as 4.3 µM.

Consider `CC(CCC(=O)NC(CCC(=O)Nc1cccc(NC(=O)OC(C)(C)C)c1)C(=O)O)C1CCC2C3C(O)CC4CC(O)CCC4(C)C3CCC12C` (centres undefined), for which the Ki came to 6.53 µM.

`C[C@H](CCC(=O)N[C@@H](CCC(=O)Nc1cccc(F)c1)C(=O)O)[C@H]1CC[C@H]2[C@@H]3[C@H](O)C[C@H]4C[C@H](O)CC[C@]4(C)[C@H]3CC[C@]12C`: the Ki was found to be 1.25 µM.

Regarding `C[C@H](CCC(=O)N[C@@H](CCC(=O)Nc1ccccc1C(C)(C)C)C(=O)O)[C@H]1CC[C@H]2[C@@H]3[C@H](O)C[C@H]4C[C@H](O)CC[C@]4(C)[C@H]3CC[C@]12C`, the Ki is 3.93 µM.

Take `C[C@H](CCC(=O)N[C@@H](CCC(=O)NCc1ccc(C(=O)O)cc1)C(=O)O)[C@H]1CC[C@H]2[C@@H]3[C@H](O)C[C@H]4C[C@H](O)CC[C@]4(C)[C@H]3CC[C@]12C`: the Ki turned out to be 41 µM.

With `COc1cccc(NC(=O)CC[C@H](NC(=O)CC[C@@H](C)[C@H]2CC[C@H]3[C@@H]4[C@H](O)C[C@H]5C[C@H](O)CC[C@]5(C)[C@H]4CC[C@]23C)C(=O)O)c1`, the Ki was determined as 4.22 µM.

In the case of `C[C@H](CCC(=O)N[C@@H](CCC(=O)Nc1ccc(C(=O)O)cc1)C(=O)O)[C@H]1CC[C@H]2[C@@H]3[C@H](O)C[C@H]4C[C@H](O)CC[C@]4(C)[C@H]3CC[C@]12C`, the Ki came out at 108 µM.

On to `C[C@H](CCC(=O)N[C@@H](CCC(=O)NCc1cccc(C(=O)O)c1)C(=O)O)[C@H]1CC[C@H]2[C@@H]3[C@H](O)C[C@H]4C[C@H](O)CC[C@]4(C)[C@H]3CC[C@]12C`, for which the Ki stood at 126 µM.

With `C[C@H](CCC(=O)N[C@@H](CCC(=O)Nc1ccc(N)cc1)C(=O)O)[C@H]1CC[C@H]2[C@@H]3[C@H](O)C[C@H]4C[C@H](O)CC[C@]4(C)[C@H]3CC[C@]12C`, the Ki stood at 15.9 µM.

For `CCOC(=O)c1ccc(NC(=O)CCC(NC(=O)CCC(C)C2CCC3C4C(O)CC5CC(O)CCC5(C)C4CCC23C)C(=O)O)cc1` (centres undefined), the Ki is 5.16 µM.

For the compound `C[C@H](CCC(=O)N[C@@H](CCC(=O)Nc1ccc(C(C)(C)C)cc1)C(=O)O)[C@H]1CC[C@H]2[C@@H]3[C@H](O)C[C@H]4C[C@H](O)CC[C@]4(C)[C@H]3CC[C@]12C`, the Ki was 0.275 µM.

Regarding `COc1cc(NC(=O)CC[C@H](NC(=O)CC[C@@H](C)[C@H]2CC[C@H]3[C@@H]4[C@H](O)C[C@H]5C[C@H](O)CC[C@]5(C)[C@H]4CC[C@]23C)C(=O)O)cc(OC)c1`, the Ki came out at 5.19 µM.

With `C[C@H](CCC(=O)N[C@@H](CCC(=O)Nc1cccc(C(=O)O)c1)C(=O)OOCc1ccccc1)[C@H]1CC[C@H]2[C@@H]3[C@H](O)C[C@H]4C[C@H](O)CC[C@]4(C)[C@H]3CC[C@]12C`, the Ki stood at 2.24 µM.

With `C[C@H](CCC(=O)N[C@@H](CCC(=O)Nc1ccc(F)cc1)C(=O)O)[C@H]1CC[C@H]2[C@@H]3[C@H](O)C[C@H]4C[C@H](O)CC[C@]4(C)[C@H]3CC[C@]12C`, the Ki was 3.02 µM.

Take `C[C@H](CCC(=O)N[C@@H](CCC(=O)Nc1ccccc1C(=O)O)C(=O)O)[C@H]1CC[C@H]2[C@@H]3[C@H](O)C[C@H]4C[C@H](O)CC[C@]4(C)[C@H]3CC[C@]12C`: the Ki worked out at 40.4 µM.

Regarding `Cc1ccccc1NC(=O)CC[C@H](NC(=O)CC[C@@H](C)[C@H]1CC[C@H]2[C@@H]3[C@H](O)C[C@H]4C[C@H](O)CC[C@]4(C)[C@H]3CC[C@]12C)C(=O)O`, the Ki amounted to 2.63 µM.

As for `CCOC(=O)c1ccccc1NC(=O)CCC(NC(=O)CCC(C)C1CCC2C3C(O)CC4CC(O)CCC4(C)C3CCC12C)C(=O)O` (centres undefined), the Ki stood at 1.15 µM.

As for `C[C@H](CCC(=O)N[C@@H](CCC(=O)Nc1ccccc1F)C(=O)O)[C@H]1CC[C@H]2[C@@H]3[C@H](O)C[C@H]4C[C@H](O)CC[C@]4(C)[C@H]3CC[C@]12C`, the Ki amounted to 2.31 µM.

With `C[C@H](CCC(=O)N[C@@H](CCC(=O)Nc1ccc(C(F)(F)F)cc1)C(=O)O)[C@H]1CC[C@H]2[C@@H]3[C@H](O)C[C@H]4C[C@H](O)CC[C@]4(C)[C@H]3CC[C@]12C`, the Ki stood at 2.02 µM.

As for `Cc1cccc(NC(=O)CC[C@H](NC(=O)CC[C@@H](C)[C@H]2CC[C@H]3[C@@H]4[C@H](O)C[C@H]5C[C@H](O)CC[C@]5(C)[C@H]4CC[C@]23C)C(=O)O)c1`, the Ki was found to be 0.889 µM.

On to `C[C@H](CCC(=O)N[C@@H](CCC(=O)Nc1ccccc1N)C(=O)O)[C@H]1CC[C@H]2[C@@H]3[C@H](O)C[C@H]4C[C@H](O)CC[C@]4(C)[C@H]3CC[C@]12C`, for which the Ki came to 2.64 µM.

Take `CC(CCC(=O)NC(CCC(=O)Nc1ccc(NC(=O)OC(C)(C)C)cc1)C(=O)O)C1CCC2C3C(O)CC4CC(O)CCC4(C)C3CCC12C` (centres undefined): the Ki stood at 5.26 µM.

As to `C[C@H](CCC(=O)N[C@@H](CCC(=O)Nc1ccc(F)cc1F)C(=O)O)[C@H]1CC[C@H]2[C@@H]3[C@H](O)C[C@H]4C[C@H](O)CC[C@]4(C)[C@H]3CC[C@]12C`, the inhibition constant Ki came out at 3.16 µM.

On to `COc1ccc(NC(=O)CC[C@H](NC(=O)CC[C@@H](C)[C@H]2CC[C@H]3[C@@H]4[C@H](O)C[C@H]5C[C@H](O)CC[C@]5(C)[C@H]4CC[C@]23C)C(=O)O)cc1`, for which the inhibition constant Ki is 6.09 µM.

Consider `C[C@H](CCC(=O)N[C@@H](CCC(=O)Nc1cccc(N)c1)C(=O)O)[C@H]1CC[C@H]2[C@@H]3[C@H](O)C[C@H]4C[C@H](O)CC[C@]4(C)[C@H]3CC[C@]12C`, for which the Ki amounted to 16.3 µM.

In the case of `Cc1cccc(C)c1NC(=O)CC[C@H](NC(=O)CC[C@@H](C)[C@H]1CC[C@H]2[C@@H]3[C@H](O)C[C@H]4C[C@H](O)CC[C@]4(C)[C@H]3CC[C@]12C)C(=O)O`, the Ki was determined as 8.07 µM.

Take `Cc1ccc(NC(=O)CC[C@H](NC(=O)CC[C@@H](C)[C@H]2CC[C@H]3[C@@H]4[C@H](O)C[C@H]5C[C@H](O)CC[C@]5(C)[C@H]4CC[C@]23C)C(=O)O)cc1`: the Ki was 3.2 µM.

Take `COc1ccccc1NC(=O)CC[C@H](NC(=O)CC[C@@H](C)[C@H]1CC[C@H]2[C@@H]3[C@H](O)C[C@H]4C[C@H](O)CC[C@]4(C)[C@H]3CC[C@]12C)C(=O)O`: the Ki stood at 3.89 µM.

In the case of `COC(=O)c1cccc(NC(=O)CC[C@H](NC(=O)CC[C@@H](C)[C@H]2CC[C@H]3[C@@H]4[C@H](O)C[C@H]5C[C@H](O)CC[C@]5(C)[C@H]4CC[C@]23C)C(=O)O)c1`, the Ki came to 7.65 µM.

Take `C[C@H](CCC(=O)N[C@@H](CCC(=O)Nc1cccc(C(C)(C)C)c1)C(=O)O)[C@H]1CC[C@H]2[C@@H]3[C@H](O)C[C@H]4C[C@H](O)CC[C@]4(C)[C@H]3CC[C@]12C`: the Ki worked out at 0.587 µM.

For the compound `COC(=O)c1ccccc1NC(=O)CC[C@H](NC(=O)CC[C@@H](C)[C@H]1CC[C@H]2[C@@H]3[C@H](O)C[C@H]4C[C@H](O)CC[C@]4(C)[C@H]3CC[C@]12C)C(=O)O`, the inhibition constant (Ki) was found to be 2.3 µM.
